The record followed here is ChEMBL document CHEMBL1949515, “Regioselective synthesis and antimicrobial activities of some novel aryloxyacetic acid derivatives” (2012).

By MIC is commonly meant the smallest concentration in the dilution series that meets the test's criterion for growth inhibition. Low values mean inhibition by little substance, high ones a need for much substance.

≈ marks a conversion by molar mass, not a printed value.

The test system of assay [1] is Saccharomyces cerevisiae. The assay is described as follows: Antifungal activity against Saccharomyces cerevisiae at 50 ug/ml after 48 hrs by agar well diffusion method. As to conditions: read-out: DIZ. Format: functional. In a few lines:
(§1)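 Fungal agar well diffusion. Plates were seeded with 1 × 10⁶ CFU/mL fungal suspension on Sabouraud dextrose agar. Wells were filled with compound solution from a 100 mg/mL DMSO stock. Plates were incubated 48 h at 28 °C. The mean inhibition zone diameter (mm) was taken from triplicate runs. Ketoconazole was the standard.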

The subject of assay [2] is Candida albicans. The assay can be described thus: Antifungal activity against Candida albicans NRRL Y-477 by two fold serial dilution method. Format: functional. In short, it runs like this:
(§2)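 MIC determined by two-fold serial dilution in the appropriate nutrient broth, only for compounds that gave sizeable inhibition zones in the well diffusion screen. Final concentrations stepped down by halves from 66 (66, 33, 16.5 …).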

The test system of assay [3] is Candida albicans. The assay can be described thus: Antifungal activity against Candida albicans NRRL Y-477 at 50 ug/ml after 48 hrs by agar well diffusion method. Format: functional. Particulars: NRRL Y-477, 48 h, read-out: DIZ. In a few lines: as §1
In general terms: In agar diffusion tests the substance spreads into inoculated agar from a disc or well.

Assay [4] relates to Saccharomyces cerevisiae. The assay can be described thus: Antifungal activity against Saccharomyces cerevisiae by two fold serial dilution method. Format: functional. In short, it runs like this: as §2
The test system of assay [5] is Pseudomonas aeruginosa. The assay can be described thus: microbe, parasite or virus in culture. As to conditions: ATCC 27953, 24 h, read-out: DIZ.
For assay [6], the system named is Staphylococcus aureus. The assay can be described thus: microbe, parasite or virus in culture. Particulars: ATCC 29213, 24 h, read-out: DIZ.
The subject of assay [7] is Pseudomonas aeruginosa. The assay can be described thus: Antibacterial activity against Pseudomonas aeruginosa ATCC 27953 after 24 hrs by two fold serial dilution method. Format: functional. As to conditions: ATCC 27953, 24 h. In a few lines: as §2
Assay [8] concerns Priestia megaterium. The assay is described as follows: Antibacterial activity against Bacillus megaterium after 24 hrs by two fold serial dilution method. Format: functional. In short, it runs like this: as §2
In assay [9] the test system is Klebsiella pneumoniae. The assay can be described thus: microbe, parasite or virus in culture. As to conditions: ATCC 13883, 24 h, read-out: DIZ.
The test system of assay [10] is Mycolicibacterium phlei. The assay is described as follows: Antibacterial activity against Mycobacterium phlei at 50 ug/ml after 24 hrs by agar well diffusion method. Format: functional. Particulars: read-out: DIZ. In a few lines: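 Agar well diffusion. Plates were seeded with bacterial suspension at 1 × 10⁸ CFU/mL spread on nutrient agar. Wells received compound solution made as a 100 mg/mL DMSO stock. Plates were incubated 24 h at 37 °C. Read-out was inhibition zone diameter (mm), run in triplicate and averaged. Ciprofloxacin was the reference.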

In assay [11] the test system is Micrococcus luteus. The assay is described as follows: Antibacterial activity against Sarcina lutea after 24 hrs by two fold serial dilution method. Format: functional. In short, it runs like this:
as §2

For assay [12], the system named is Bacillus subtilis. The assay is described as follows: Antibacterial activity against Bacillus subtilis ATCC 6633 after 24 hrs by two fold serial dilution method. Format: functional. Particulars: ATCC 6633, 24 h. In a few lines:
as §2

The test system of assay [13] is Bacillus subtilis. The assay can be described thus: microbe, parasite or virus in culture. Particulars: ATCC 6633, 24 h, read-out: DIZ.
A further assay concerns Escherichia coli. The assay can be described thus: Antibacterial activity against Escherichia coli ATCC 25922 after 24 hrs by two fold serial dilution method. Format: functional. As to conditions: ATCC 25922, 24 h. In a few lines:
as §2

The subject of assay [14] is Micrococcus luteus. The assay can be described thus: Antibacterial activity against Sarcina lutea at 50 ug/ml after 24 hrs by agar well diffusion method. Format: functional. As to conditions: read-out: DIZ.
The test system of assay [15] is Staphylococcus aureus. The assay is described as follows: Antibacterial activity against Staphylococcus aureus ATCC 29213 after 24 hrs by two fold serial dilution method. Format: functional. As to conditions: ATCC 29213, 24 h. In short, it runs like this: as §2
For assay [16], the system named is Klebsiella pneumoniae. The assay can be described thus: Antibacterial activity against Klebsiella pneumoniae ATCC 13883 after 24 hrs by two fold serial dilution method. Format: functional. Particulars: ATCC 13883, 24 h. In short, it runs like this: as §2
Assay [17] relates to Mycolicibacterium phlei. The assay can be described thus: Antibacterial activity against Mycobacterium phlei after 24 hrs by two fold serial dilution method. Format: functional. In short, it runs like this:
as §2

Assay [18] concerns Priestia megaterium. The assay is described as follows: Antibacterial activity against Bacillus megaterium at 50 ug/ml after 24 hrs by agar well diffusion method. Format: functional. As to conditions: read-out: DIZ.

In the case of `CC(=O)N1CCN(c2ccc(OCC3COC(Cn4ccnc4)(c4ccc(Cl)cc4Cl)O3)cc2)CC1` (centres undefined) [KETOCONAZOLE], the figures for the zone of inhibition at 50 µg/mL with Saccharomyces cerevisiae [1] and with Candida albicans [3] were 23 mm and 22 mm, respectively. In addition, the values for the MIC against Candida albicans [2] and with Saccharomyces cerevisiae [4] were 8.25 mg/L (≈ 15.5 µM) and 4.12 mg/L (≈ 7.76 µM), respectively.
In the case of `O=C(O)c1cn(C2CC2)c2cc(N3CCNCC3)c(F)cc2c1=O` [CIPROFLOXACIN], the zone of inhibition at 50 µg/mL was 24 mm in the assay on Pseudomonas aeruginosa [5]; 20 mm with Staphylococcus aureus [6]; 25 mm with Klebsiella pneumoniae [9]; 22 mm with Mycolicibacterium phlei [10]; 22 mm in the assay with Bacillus subtilis [13]; 20 mm with Micrococcus luteus [14]. In addition, in the assay with Priestia megaterium [18], the zone of inhibition at 50 µg/mL amounted to 24 mm. Moreover, the minimal inhibitory concentration (MIC) with Pseudomonas aeruginosa [7] was 16.5 mg/L (≈ 49.8 µM); with Priestia megaterium [8] it was 8.25 mg/L (≈ 24.9 µM); in the assay on Micrococcus luteus [11], 16.5 mg/L (≈ 49.8 µM); in the assay with Bacillus subtilis [12] it was 8.25 mg/L (≈ 24.9 µM); against Escherichia coli, 16.5 mg/L (≈ 49.8 µM); against Staphylococcus aureus [15], 8.25 mg/L (≈ 24.9 µM). Besides, the MIC against Klebsiella pneumoniae [16] and in the assay on Mycolicibacterium phlei [17] was 16.5 mg/L (≈ 49.8 µM) in each case.
